Source: ChEMBL document CHEMBL4393712, “Discovery of chalcone-modified estradiol analogs as antitumour agents that Inhibit tumour angiogenesis and epithelial to mesenchymal transition” (Eur J Med Chem, 2019)
Activity calls are given as the source filed them. The calls are words filed in the database; no cut-off is given here.

Tests used:
SK-N-SH = test: Antitumour activity against human SK-N-SH cells assessed as cell growth inhibition measured after 72 hrs by SRB assay; assay type: functional, cell-based
In short: (§1)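 Exponentially growing cells trypsinized, seeded at 5 × 10^4 cells/mL in 96-well plates, cultured overnight, then exposed to compounds for 72 h. Cells fixed with 10% TCA 1 h, stained with SRB 15 min, dye dissolved in Tris-HCl, absorbance read; 50% growth-inhibitory concentration calculated.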

B16 = test: Antitumour activity against mouse B16 cells assessed as cell growth inhibition measured after 72 hrs by SRB assay; assay type: functional, cell-based; conditions: B16, 72 h; in short: as §1
ECa-109 cell line = test: Antitumour activity against human EC109 cells assessed as cell growth inhibition measured after 72 hrs by SRB assay; assay type: functional, cell-based; conditions: ECa-109, 72 h; in short: as §1
MGC-803 = test: Antitumour activity against human MGC803 cells assessed as cell growth inhibition measured after 72 hrs by SRB assay; assay type: functional, cell-based; conditions: MGC-803, 72 h; in short: as §1
A549 = test: Antitumour activity against human A549 cells assessed as cell growth inhibition measured after 72 hrs by SRB assay; assay type: functional, cell-based; conditions: A549, 72 h; in short: as §1
SMMC-7721 = test: Antitumour activity against human SMMC7721 cells assessed as cell growth inhibition measured after 72 hrs by SRB assay; assay type: functional, cell-based; conditions: SMMC-7721, 72 h; in short: as §1
HEK293 = test: Cytotoxicity against human HEK293 cells measured after 48 to 72 hrs by MTT assay; assay type: cell-based
In short: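 Cells seeded at 3 × 10^3 per well in 96-well plates, incubated overnight, then given fresh medium with a range of drug concentrations for 48 h or 72 h. MTT added (final 500 µg/mL) for 4 h, formazan dissolved in DMSO, absorbance at 570 nm; IC50 derived. Mean ± SD of 3 independent tests.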

[1] = Solubility of the compound in water; assay type: physicochemical; conditions: buffer
Chorioallantoic membrane = test: Antiangiogenic activity in chicken chorioallantoic membrane assessed as reduction in neovascularization at 50 ug/ml measured after 72 hrs by CAM assay; assay type: functional; conditions: Gallus gallus
In short: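 Fertilized chicken eggs incubated 6 days at 37 °C; shell windowed and CAM treated (compounds and controls at […] as printed; saline vehicle control). Eggs re-incubated humidified; membranes fixed and harvested after 72 h. Angiogenesis scored by counting blood vessels and imaging neovascular zones; ten eggs per group.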

CCRF-CEM = test: Anticancer activity against human CCRF-CEM cells measured after 48 hrs by SRB assay; assay type: functional
K562 = test: Anticancer activity against human K562 cells measured after 48 hrs by SRB assay; assay type: functional; conditions: K562, 48 h
RPMI-8226 = test: Anticancer activity against human RPMI8226 cells measured after 48 hrs by SRB assay; assay type: functional; conditions: RPMI-8226, 48 h
SR = test: Anticancer activity against human SR cells measured after 48 hrs by SRB assay; assay type: functional
MCF7 = test: Antiproliferative activity against human MCF7 cells measured after 72 hrs by MTT assay; assay type: functional, cell-based; conditions: MCF7, 72 h
MDA-MB-231 = test: Antiproliferative activity against human MDA-MB-231 cells measured after 72 hrs by MTT assay; assay type: functional, cell-based; conditions: MDA-MB-231, 72 h
HeLa = test: Antiproliferative activity against human HeLa cells measured after 72 hrs by MTT assay; assay type: functional, cell-based
HCT-116 = test: Antiproliferative activity against human HCT116 cells measured after 48 hrs by SRB assay; assay type: functional; conditions: HCT-116, 48 h
NCI-H460 = test: Antiproliferative activity against human NCI-H460 cells measured after 48 hrs by SRB assay; assay type: functional; conditions: NCI-H460, 48 h
U-251 = test: Antiproliferative activity against human U251 cells measured after 48 hrs by SRB assay; assay type: functional; conditions: U-251, 48 h
MDA-MB-435 = test: Antiproliferative activity against human MDA-MB-435 cells measured after 48 hrs by SRB assay; assay type: functional; conditions: MDA-MB-435, 48 h

Row | SMILES | IC50 (SK-N-SH) | IC50 (B16) | IC50 (ECa-109 cell line) | IC50 (MGC-803) | IC50 (A549) | IC50 (SMMC-7721) | IC50 (HEK293) | solubility [1] | further results
1 | COc1cc2c(cc1O)CC[C@@H]1[C@@H]2CC[C@]2(C)C(=O)/C(=C/c3ccc(Br)cc3)C[C@@H]12 | 42 µM | 2.6 µM | 17.6 µM | 14.1 µM | 39.4 µM | 0.1 µM | 48.9 µM | Soluble | inhibition (Chorioallantoic membrane): Active
2 | C[C@]12CC[C@@H]3c4cc(C(=O)/C=C/c5cccc(Cl)c5)c(O)cc4CC[C@H]3[C@@H]1CC[C@@H]2O | 10.3 µM | 12.4 µM | 8.5 µM | 8 µM | 10.9 µM | 6.3 µM |  |  | 
3 | COc1cc2c(cc1O)CC[C@@H]1[C@@H]2CC[C@]2(C)C(=O)/C(=C/c3cc(OC)c(OC)c(OC)c3)C[C@@H]12 | 14.3 µM | 18.8 µM | 13.9 µM | 18.7 µM | 14.5 µM | 2.8 µM |  |  | 
4 | COc1cc2c(cc1O)CC[C@@H]1[C@@H]2CC[C@]2(C)C(=O)/C(=C/c3cccc(OC)c3OC)C[C@@H]12 | 18.2 µM | 12.7 µM | 10.5 µM | 18.3 µM | 20.4 µM | 8.6 µM | 51 µM | Soluble | 
5 | C[C@]12CC[C@@H]3c4cc(C(=O)/C=C/c5ccccc5Cl)c(O)cc4CC[C@H]3[C@@H]1CC[C@@H]2O | 16.4 µM | 15.9 µM | 13.2 µM | 8.3 µM | 15.5 µM | 11.3 µM |  |  | 
6 | C[C@]12CC[C@@H]3c4cc(C(=O)/C=C/c5ccc(Cl)cc5)c(O)cc4CC[C@H]3[C@@H]1CC[C@@H]2O | 15 µM | 15.3 µM | 14 µM | 15.7 µM | 12.1 µM | 44.9 µM |  |  | 
7 | COc1cc2c(cc1O)CC[C@@H]1[C@@H]2CC[C@]2(C)C(=O)/C(=C/c3cc(F)cc(F)c3)C[C@@H]12 | 8 µM | 14.2 µM | 16.2 µM | 10.7 µM | 15 µM | 5.1 µM |  |  | 
8 | COc1cc2c(cc1O)CC[C@@H]1[C@@H]2CC[C@]2(C)C(=O)/C(=C/c3ccccc3)C[C@@H]12 | 22.4 µM | 17.8 µM | 22.8 µM | 17.7 µM | 19.4 µM | 17.2 µM |  |  | 
9 | COc1cccc(/C=C/C(=O)c2cc3c(cc2O)CC[C@@H]2[C@@H]3CC[C@]3(C)[C@@H](O)CC[C@@H]23)c1 | 4.5 µM | 8.9 µM | 5.6 µM | 4 µM | 5.5 µM | 26.1 µM | 13.1 µM | Soluble | inhibition (Chorioallantoic membrane): Active
10 | C[C@]12CC[C@@H]3c4cc(C(=O)/C=C/c5ccc(OCc6ccccc6)cc5)c(O)cc4CC[C@H]3[C@@H]1CC[C@@H]2O | > 128 µM | > 128 µM | > 128 µM | > 128 µM | 52.6 µM | > 128 µM | > 100 µM | Soluble | inhibition (Chorioallantoic membrane): Active
11 | COc1cc2c(cc1O)CC[C@@H]1[C@@H]2CC[C@]2(C)C(=O)/C(=C/c3ccc(S(C)(=O)=O)cc3)C[C@@H]12 | 20.5 µM | 7.7 µM | 18.2 µM | 10.5 µM | 5.9 µM | 37.3 µM | > 100 µM |  | 
12 | CN1CCN(C(=O)COc2ccc(/C=C3\C[C@H]4[C@@H]5CC=C6CC(Cl)CC[C@]6(C)[C@H]5CC[C@]4(C)C3=O)cc2)CC1 (some centres undefined) |  |  |  |  |  |  |  |  | GI50 (CCRF-CEM): 3.94 µM; GI50 (K562): 2.61 µM; GI50 (RPMI-8226): 6.9 µM; GI50 (SR): 1.79 µM
13 | COc1cc2c(cc1O)CC[C@@H]1[C@@H]2CC[C@]2(C)C(=O)/C(=C/c3ccc(C)cc3)C[C@@H]12 | 20.1 µM | 6 µM | 22.5 µM | 20.5 µM | 53 µM | 20.8 µM |  |  | 
14 | COc1ccc(/C=C/C(=O)c2cc3c(cc2O)CC[C@@H]2[C@@H]3CC[C@]3(C)[C@@H](O)CC[C@@H]23)cc1 | 18.9 µM | 17.4 µM | 18.2 µM | 12.2 µM | 8.6 µM | 16.1 µM |  |  | 
15 | COc1cc2c(cc1O)CC[C@@H]1[C@@H]2CC[C@]2(C)C(=O)/C(=C/c3ccc(Cl)cc3Cl)C[C@@H]12 | 17.8 µM | 16.5 µM | 15.3 µM | 15.8 µM | 15.5 µM | 1.7 µM |  |  | 
16 | C[C@]12CC[C@H]3[C@@H](CCC4=CC(=O)CC[C@@]43C)[C@@H]1CC[C@@H]2C(=O)/C=C/c1ccc(F)cc1 |  |  |  |  |  |  |  |  | IC50 (MCF7): 2 µM; IC50 (MDA-MB-231): 2 µM
17 | C[C@]12CC[C@@H]3c4cc(C(=O)/C=C/c5ccc(Cl)cc5Cl)c(O)cc4CC[C@H]3[C@@H]1CC[C@@H]2O | 22.7 µM | 13.1 µM | 19.4 µM | 12.5 µM | 13.7 µM | 14.5 µM |  |  | 
18 | COc1ccccc1/C=C/C(=O)c1cc2c(cc1O)CC[C@@H]1[C@@H]2CC[C@]2(C)[C@@H](O)CC[C@@H]12 | 22.2 µM | 16.5 µM | 26.5 µM | 9.8 µM | 5.9 µM | 0.6 µM |  |  | 
19 | COc1cc2c(cc1O)CC[C@@H]1[C@@H]2CC[C@]2(C)C(=O)/C(=C/c3cccc(Cl)c3)C[C@@H]12 | 21 µM | 10.1 µM | 24.3 µM | 12.3 µM | 22.6 µM | 16.9 µM | 77.1 µM | Soluble | inhibition (Chorioallantoic membrane): Active
20 | COc1cc2c(cc1O)CC[C@@H]1[C@@H]2CC[C@]2(C)C(=O)/C(=C/c3cccc([N+](=O)[O-])c3)C[C@@H]12 | 24.5 µM | 6.7 µM | 23.3 µM | 12.7 µM | 21.2 µM | 8.1 µM |  | Soluble | 
21 | COc1cc2c(cc1O)CC[C@@H]1[C@@H]2CC[C@]2(C)C(=O)/C(=C/c3ccc(F)cc3)C[C@@H]12 | 27 µM | 16.8 µM | 19.9 µM | 13.5 µM | 25.3 µM | 8.2 µM | 87.8 µM | Soluble | inhibition (Chorioallantoic membrane): Active
22 | C[C@]12CC[C@@H]3c4ccc(O)cc4CC[C@H]3[C@@H]1C/C(=N\O)C2=O |  |  |  |  |  |  |  |  | IC50 (HeLa): 4.41 µM
23 | C=C1CC[C@H]2[C@@H]3CCc4cc(O)c(/C=C/C(=O)c5cc(OC)c(OC)c(OC)c5)cc4[C@H]3CC[C@]12C |  |  |  |  |  |  |  |  | GI50 (HCT-116): 1.6 µM; GI50 (NCI-H460): 2.6 µM; GI50 (U-251): 1.4 µM; GI50 (MDA-MB-435): 1.6 µM
